Screening results (PubChem BioAssay)
KCNQ1 block = human KCNQ1 channel inhibition; B-score at 10 µM; 310,000 compounds, 1.3% hits; P51787; CHO-K1 KCNQ1, FluxOR thallium flux fluorescence; hits give high values;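 active = compounds whose thallium flux B-score, printed positive for inhibition, exceeds three library SD while starting fluorescence stays within three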;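 also: channel opened by potassium depolarization with thallium stimulus after 20 min compound exposure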
Target sequence (P51787 whole entry, looked up): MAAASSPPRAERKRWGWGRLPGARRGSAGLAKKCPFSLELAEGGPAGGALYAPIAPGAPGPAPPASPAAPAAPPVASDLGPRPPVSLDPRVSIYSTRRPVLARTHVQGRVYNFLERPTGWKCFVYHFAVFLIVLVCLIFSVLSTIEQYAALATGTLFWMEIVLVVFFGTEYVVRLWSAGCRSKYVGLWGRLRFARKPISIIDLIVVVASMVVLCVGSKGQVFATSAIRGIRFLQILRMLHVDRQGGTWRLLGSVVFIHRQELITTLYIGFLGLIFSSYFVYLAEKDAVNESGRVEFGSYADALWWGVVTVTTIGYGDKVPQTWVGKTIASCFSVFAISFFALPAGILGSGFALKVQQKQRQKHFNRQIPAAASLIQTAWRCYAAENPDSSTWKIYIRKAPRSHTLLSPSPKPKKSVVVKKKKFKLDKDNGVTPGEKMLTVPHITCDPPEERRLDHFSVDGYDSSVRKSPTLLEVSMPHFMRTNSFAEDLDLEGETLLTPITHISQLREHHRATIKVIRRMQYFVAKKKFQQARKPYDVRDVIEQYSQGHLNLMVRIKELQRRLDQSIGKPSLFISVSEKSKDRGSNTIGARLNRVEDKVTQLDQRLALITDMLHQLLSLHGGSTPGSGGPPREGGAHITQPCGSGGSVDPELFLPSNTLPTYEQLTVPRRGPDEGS
KCNK9 block = human KCNK9 channel inhibition | HEK293 KCNK9, FluxOR thallium flux fluorescence; hits give low values | Q9NPC2 | 310,000 compounds, 1.2% hits | B-score at 10 µM;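 active = ratio B-score over 3 SD below the library mean, with starting fluorescence within 5 SD of its mean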;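 also: negative B-score means less thallium flux so channel inhibition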
KCNK3 block = human KCNK3 channel inhibition, primary screen | B-score at 10 µM | O14649 | 340,000 compounds, 0.84% hits | CHO-KCNK3 thallium flux, FluxOR fluorescence; hits give low values;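 active = B-score under library mean minus 4 SD, starting fluorescence ratio at most library mean plus 5 SD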;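 also: more negative B-score means stronger inhibition of thallium flux through KCNK3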
Cl transport mod = modulators of human KCC2 chloride dependent transport. KCC2 cells, thallium flux FluoZin-2 fluorescence. 190,000 compounds, 2.2% hits. B-score of Tl+ flux slope (higher = more flux/activation; lower = inhibition) at 10 µM;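 active = thallium flux slope and its plate-corrected score both differing from the plate sample mean at a set confidence after two filtering rounds, in either direction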;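 also: slope of fluorescence scaled to starting intensity during 10 to 20 s after thallium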
KCNQ1 pot = potentiates or activates the human KCNQ1 potassium channel; CHO-K1 KCNQ1, thallium flux FluxOR fluorescence; hits give high values; B-score at 10 µM; 310,000 compounds, 0.35% hits;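 active = fluorescence ratio B-score, a plate-corrected score, at least three library SD, with initial intensity B-score within 5 SD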
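Doses: Single concentration per compound, DMSO matched to controls | Test system: KCNQ1-transfected CHO-K1 cells | Timing: 90 min dye loading and 20 min compound exposure, both at room temperature | Measured by: Kinetic FluxOR thallium fluorescence, 10-s 1-Hz baseline, 110-s post-stimulus read | Medium: Assay buffer with matched DMSO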
hERG rescue = compounds protecting human hERG from proarrhythmic drug block; Q12809; activation (rescue from dofetilide block), less the hit threshold, % at 10 µM; 310,000 compounds, 0.51% hits; CHO-hERG, FluxOR thallium flux, dofetilide IC70 present; AID 1511;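 active = activation above the mean of controls blocked by dofetilide plus 5 SD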;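 also: thallium influx through hERG after potassium depolarization seen as dye fluorescence rise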
KCC2 secondary = KCC2 (human) modulation, secondary assay; shares compounds with Cl transport mod; HEK293-KCC2, thallium flux, FluoZin2 fluorescence; hits give high values; normalised thallium flux (F/F0 slope) at 10 µM; 3,700 compounds, 15% hits; AID 1713;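 active = thallium flux slope above the same plate's solvent-only control mean plus 3 SD; inconclusive = the two replicate wells disagree; inactive = no significant difference from solvent-only control wells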
KCC2 bumet counter = thallium flux persisting under bumetanide in KCC2 cells, counter-screen secondary assay. HEK293-KCC2 + bumetanide/ouabain, thallium flux FluoZin2; hits give high values. normalized thallium flux at 10 µM. shares compounds with Cl transport mod. 3,700 compounds, 49% hits;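 active = thallium entry rate above the same plate's blocked-transporter control wells by more than 3 SD; inconclusive = the two repeat wells disagree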;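 also: raw slope of fluorescence over initial fluorescence between 10 and 20 s after thallium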
KCC2 secondary2 = KCC2 (human) modulation, second secondary assay | normalized thallium flux at 10 µM | 3,700 compounds, 23% hits | shares compounds with Cl transport mod | HEK293-KCC2, thallium flux FluoZin2 fluorescence; actives lie on both sides; F/F0 rise rate, 10–20 s post-thallium;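 active = thallium flux slope more than 3 SD above or below the plate's solvent-only control mean, mostly below; inconclusive = the two repeat wells disagreed; inactive = no significant shift from solvent-only controls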
HEK293 Tl flux = parental HEK flux effect, counter-screen; shares compounds with Cl transport mod; AID 1716; 3,700 compounds, 46% hits; thallium flux rate (normalised fluorescence) at 10 µM; HEK293 parental cells, thallium flux FluoZin2, ouabain; baseline-ratio fluorescence slope, 10–20 s after thallium;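 active = thallium flux rate significantly above the same plate's solvent-only control wells, beyond their mean plus 3 SD; inconclusive = the two replicate wells gave conflicting results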
KCC2 ouabain = modulates human KCC2 on retest with ouabain. shares compounds with Cl transport mod. HEK293-KCC2, thallium flux FluoZin2 fluorescence; bidirectional: low = inhibitor, high = activator. raw Tl+ flux slope (below DMSO = inhibition, above = activation) at 10 µM. 3,700 compounds, 48% hits;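 active = thallium flux slope beyond 3 SD from same-plate DMSO control mean in most replicates, usually higher, sometimes lower; inconclusive = repeat tests gave conflicting results; inactive = no significant difference from controls in most replicates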;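 also: slope of initial-normalized fluorescence between seconds 10 and 20 after thallium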
HEK293 Tl flux2 = acts in parental HEK cells, second KCC2 counter-screen; 3,700 compounds, 33% hits; shares compounds with Cl transport mod; thallium flux slope at 10 µM; HEK293 parental, thallium flux FluoZin-2 fluorescence slope;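 active = thallium flux slope above the same plate's solvent-control mean plus 3 SD in both duplicate wells; inconclusive = duplicate wells that disagreed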;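 also: run without ouabain in cells lacking the KCC2 cotransporter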
Large screens that a line does not name were inactive (follow-up assays come after a bar, where shown). Rows were chosen to be rich in hits. Some 4.1% of all compounds tested hit in one or more screens of this group.

Cc1nc(C(=O)NNC(=O)c2ccc(C(F)(F)F)cc2)cs1	Cl transport mod 5.09 | KCC2 secondary inactive | KCC2 bumet counter 0.0199 | KCC2 secondary2 inactive | HEK293 Tl flux 0.0104 | KCC2 ouabain inconclusive | HEK293 Tl flux2 inconclusive
COc1ccccc1-c1cccc([C@@H]2C[C@H]3[C@H](CON3C)CN2C)c1	none (no result: KCNQ1 block, KCNK9 block, Cl transport mod, KCNQ1 pot, hERG rescue)
CC(C)n1ncc2c(C(=O)NCCc3ccc(F)cc3)cc(C3CC3)nc21	none (no result: KCNQ1 block, KCNK9 block, Cl transport mod, KCNQ1 pot, hERG rescue)
Cc1ccc(/C=c2\s/c(=C(/C#N)C(=O)N3CCCC3)n(Cc3ccco3)c2=O)s1	Cl transport mod 8.2 | KCC2 secondary inactive | KCC2 bumet counter inactive | KCC2 secondary2 0.025 | HEK293 Tl flux inactive | KCC2 ouabain inactive | HEK293 Tl flux2 inactive
O=C(COC(=O)c1ccc(Br)cc1)NCCN1C(=O)CSC1=O	hERG rescue 7.3 (no result: Cl transport mod)
Cc1nc(NC(=O)C2CC2)sc1C(=O)Nc1ccccc1Cl	none (no result: Cl transport mod)
O=C(NC1CC1)C1CCN(C2CCN(C(=O)c3c(F)cccc3Cl)CC2)CC1	none (no result: Cl transport mod)
O=C(CCNS(=O)(=O)c1cccc2nonc12)NCCc1ccc(Cl)cc1	Cl transport mod -3.6 | KCC2 secondary inconclusive | KCC2 bumet counter inactive | KCC2 secondary2 inactive | HEK293 Tl flux inactive | KCC2 ouabain 0.017 | HEK293 Tl flux2 inactive
Oc1c(I)cc(Cl)c2cccnc12	Cl transport mod 76.9 | KCC2 secondary inactive | KCC2 bumet counter 0.104 | KCC2 secondary2 0.067 | HEK293 Tl flux 0.105 | KCC2 ouabain 0.11 | HEK293 Tl flux2 0.0408
CCN(CC)S(=O)(=O)c1ccc(NC(=S)NC(=O)C2CCC2)cc1	none (no result: Cl transport mod)
CCOc1ccc2nc(NC(=S)N(C)C)sc2c1	none (no result: Cl transport mod) | KCC2 secondary 0.018 | KCC2 bumet counter 0.13 | KCC2 secondary2 inactive | HEK293 Tl flux 0.047 | KCC2 ouabain 0.057 | HEK293 Tl flux2 0.02
CCCn1nc(NS(=O)(=O)c2cccc3nonc23)c2cc3ccccc3nc21	none (no result: Cl transport mod)
CN(C)C(=S)Nc1nc2ccccc2s1	Cl transport mod 69 | KCC2 secondary 0.017 | KCC2 bumet counter 0.089 | KCC2 secondary2 inactive | HEK293 Tl flux 0.032 | KCC2 ouabain 0.059 | HEK293 Tl flux2 0.017
Cc1cccc(NC(=S)NNC(=O)c2cc3c(s2)CCC(C)C3)c1C (stereo not given)	Cl transport mod 36.9, KCNQ1 pot 11 | KCC2 secondary inactive | KCC2 bumet counter 0.0803 | KCC2 secondary2 0.0614 | HEK293 Tl flux 0.0638 | KCC2 ouabain 0.0625 | HEK293 Tl flux2 0.0593
Cc1noc(C)c1S(=O)(=O)Nc1ccc(C(=O)NC2CCCCCC2)cc1	Cl transport mod -4.21 | KCC2 secondary inconclusive | KCC2 bumet counter inactive | KCC2 secondary2 inactive | HEK293 Tl flux inactive | KCC2 ouabain inactive | HEK293 Tl flux2 inactive
O=C(/C=C/c1ccc(F)cc1)NC(=S)NNC(=O)[C@H]1C[C@@H]1c1ccccc1	none (no result: Cl transport mod)
CC(C)c1ccc(NC(=O)c2cnn(-c3ccccc3)c2NC(=O)c2ccco2)cc1	Cl transport mod -3.72 | KCC2 secondary inactive | KCC2 bumet counter inconclusive | KCC2 secondary2 0.0263 | HEK293 Tl flux inactive | KCC2 ouabain inconclusive | HEK293 Tl flux2 inactive
Cc1nn(-c2ccccc2)nc1C(=O)NN	none (no result: Cl transport mod)
CCCCCOc1ccc(C(O)C(CN2CCOCC2)c2ccccc2)cc1 (stereo not given)	none (no result: Cl transport mod)
CCn1c(SCC(=O)Nc2nc3ccccc3s2)nc2c(c1=O)SC(C)C2 (stereo not given)	Cl transport mod -4.1 (no result: KCNK3 block) | KCC2 secondary inactive | KCC2 bumet counter inactive | KCC2 secondary2 inactive | HEK293 Tl flux 0.0057 | KCC2 ouabain 0.02 | HEK293 Tl flux2 inactive
Fc1ccc(CNn2cnnc2SCc2ccc(F)cc2)cc1	none
Cc1ccccc1Nc1nc(N)nc(COC(=O)c2cccn2C)n1	none
O=C(O)c1cc2c(cc1NC(=O)C1CCCC1)OCCO2	none (no result: KCNQ1 block, KCNK9 block, Cl transport mod, KCNQ1 pot, hERG rescue)
COC(=O)c1ccc(Cn2c(O)c(N=NC(N)=S)c3ccccc32)o1	Cl transport mod 7.1 | KCC2 secondary inconclusive | KCC2 bumet counter 0.03 | KCC2 secondary2 inactive | HEK293 Tl flux 0.016 | KCC2 ouabain inactive | HEK293 Tl flux2 inconclusive
O=C(O)CC/C(=C\c1ccc(N2CCCC2)c([N+](=O)[O-])c1)c1nc2ccccc2s1	Cl transport mod -8.5 | KCC2 secondary inactive | KCC2 bumet counter inactive | KCC2 secondary2 0.02 | HEK293 Tl flux inactive | KCC2 ouabain 0.011 | HEK293 Tl flux2 inactive
O=C(N/N=C/c1ccc2cccc(OCc3ccccc3)c2n1)c1ccc(Cl)cc1	Cl transport mod 4.9 | KCC2 secondary 0.0224 | KCC2 bumet counter 0.0482 | KCC2 secondary2 inactive | HEK293 Tl flux 0.014 | KCC2 ouabain 0.0247 | HEK293 Tl flux2 inconclusive
Clc1cccc(C2Nc3cccc4cccc(c34)N2)c1Cl	KCNQ1 block 10 (no result: Cl transport mod)
CCCCCCCCNCCS(=O)(=O)NCc1ccc(OC)cc1	none (no result: KCNQ1 block, KCNK9 block, Cl transport mod, KCNQ1 pot, hERG rescue)
Cc1cc2c(n1-c1ccc(C(=O)O)cc1)CCCCC2	none (no result: KCNK3 block, Cl transport mod)
COc1ccc(-c2c(-c3cc(OC)cc(OC)c3)n(C)c3ccc(-c4ccc(S(N)(=O)=O)cc4)cc23)cc1	none (no result: KCNQ1 block, KCNK9 block, Cl transport mod, KCNQ1 pot, hERG rescue)
COc1ccc(S(=O)(=O)N2CCCC2CNC(=O)C(=O)Nc2cccc(F)c2)cc1 (stereo not given)	none (no result: Cl transport mod)
